# Apaf1 inhib: blocks human Apaf-1 apoptosome activity | reconstituted apoptosome caspase-3 activity, DEVD-Rh110 fluorescence | inhibition, % at 20 µM | actives 0.71% (n = 330,000); active = inhibition of at least 40% at 20 µM;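 also: plate controls were DMSO wells for no effect and DEVD-CHO caspase inhibitor wells for full effect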
#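 Material: biochemical Apaf-1 apoptosome reconstitution. Medium: Hepes buffer, pH 7.5. Also added: cytochrome c activation, bis-DEVD rhodamine 110 substrate. Timing: 30 min compound preincubation, 50 min activation, room temperature. Measured by: rhodamine 110 fluorescence at Ex 480/Em 540 nm.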
# ZTA DNA inh: ZTA (EBV) inhibition in EBNA-1 counter-screen; P03206; ZTA-DNA binding, fluorescence polarization; inhibition, % at 11 µM; actives 0.15% (n = 320,000); in the data active = inhibition above about 33%
# proCasp3 act: procaspase-3 (human) activation | activation, % at 8.5 µM | AID 463141 | recombinant procaspase-3 D3A, Ac-DEVD-pNA absorbance 405 nm | P42574 | actives 0.11% (n = 330,000);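 active = activation above the mean of all tested compounds plus 3 SD, cut at about 21% in these data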;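 also: 0% = DMSO alone and 100% = DMSO wells spiked with extra 5 µM PC-3 D3A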
# Target sequence (P42574 whole entry D9A/D28A/D175A): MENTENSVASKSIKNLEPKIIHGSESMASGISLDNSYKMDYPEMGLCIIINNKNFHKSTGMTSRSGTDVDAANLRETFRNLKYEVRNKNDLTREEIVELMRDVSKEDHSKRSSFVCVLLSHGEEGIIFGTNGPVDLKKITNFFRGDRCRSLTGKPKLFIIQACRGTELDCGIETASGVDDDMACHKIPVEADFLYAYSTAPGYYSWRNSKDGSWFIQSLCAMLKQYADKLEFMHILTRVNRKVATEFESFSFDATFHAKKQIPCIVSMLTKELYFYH
#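 assay system = Procaspase-3 D3A mutant | signal = absorbance at 405 nm, 0 and 120 min | times = 1 h preincubation plus 2 h reaction at 25 °C | repeats = single replicate | read-out = % activation between DMSO and enzyme-spiked controls | medium = Zinc-free HEPES saline buffer with Triton X-100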
# proCasp7 act: counter-screen: procaspase-7 (human) activation | P55210 | recombinant procaspase-7, Ac-DEVD-pNA absorbance 405 nm; D23A/D198A/D206A triple mutant, cannot self-cleave; scale: DMSO 0, 5 µM enzyme 100 | activation, % at 8.5 µM | actives 0.093% (n = 330,000) | AID 463210;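 active = percent activation above the screen-wide mean plus 3 SD, cut at about 25% in these data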
# Target sequence (P55210 whole entry D23A/D198A/D206A): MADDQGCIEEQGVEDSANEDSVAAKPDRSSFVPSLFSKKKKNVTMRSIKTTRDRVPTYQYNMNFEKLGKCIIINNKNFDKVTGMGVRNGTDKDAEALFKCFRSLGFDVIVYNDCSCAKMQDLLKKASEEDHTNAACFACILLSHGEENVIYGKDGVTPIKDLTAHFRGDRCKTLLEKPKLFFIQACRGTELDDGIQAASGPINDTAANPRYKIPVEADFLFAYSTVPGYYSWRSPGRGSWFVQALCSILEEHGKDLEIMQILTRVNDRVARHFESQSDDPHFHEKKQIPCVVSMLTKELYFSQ
#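 System: Uncleavable procaspase-7 mutant enzyme; Amount: 2 µM procaspase-7 mutant as dispensed; Schedule: 1 h compound preincubation, 2 h substrate cleavage, 25 °C; Measured by: 405 nm absorbance of p-nitroaniline; Evaluation: percent activation from buffer-corrected 0–120 min absorbance change; Control set: low DMSO alone, high DMSO plus 5 µM PC-7.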
# EBNA-1 inhibitor: blocks EBNA-1 binding to DNA | EBNA-1 DNA binding, fluorescence polarization | inhibition, % at 14.8 µM | actives 0.34% (n = 300,000) | AID 1950; in the data active = inhibition above about 28%
# GSTO1 counter: GSTO1 inhibition, counter-screen for RBBP9 inhibitors. P78417. recombinant GSTO1, activity-based probe fluorescence polarization. inhibition, % at 5.96 µM. actives 1.1% (n = 300,000). AID 1974;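 active = inhibition above the campaign mean inhibition plus 3 SD, cut at about 35% in these data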;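 also: 0% = GSTO1-1 with DMSO and 100% = wells lacking GSTO1-1 enzyme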
# GSTO1 confirm: GSTO1 (human) inhibition, confirmation; shares compounds with GSTO1 counter; recombinant GSTO1, probe fluorescence polarization; inhibition, % at 5.96 µM; actives 54% (n = 2,400);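 active = inhibition above the primary screen's cutoff, its mean inhibition plus 3 SD, cut at about 35% in these data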;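 also: loss of polarization as inhibitors block binding of rhodamine sulfonate ester activity probe; 0% = GSTO1 with DMSO and 100% = wells lacking GSTO1 enzyme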
# * = called active by the depositor; . = no result shown. Hits are enriched below; roughly 1.8% of the tested compounds scored in any of these assays.
SMILES,Apaf1 inhib,ZTA DNA inh,proCasp3 act,proCasp7 act,EBNA-1 inhibitor,GSTO1 counter,GSTO1 confirm
CCOC(=O)Nc1nnc(-c2ccccc2OC)s1,11,10,3,-11,5,-6,.
CS(=O)(=O)c1ccc2nc(NC(=O)c3ccc(Cn4cc(Br)cn4)o3)sc2c1,-3,5,1,-4,-2,-17,.
COC(=O)CCC(=O)OC1(C)C(=O)C2=CN(C(CO)CO)C(c3ccc(OC)cc3)=CC2=C(Br)C1=O (configuration not stated),81*,-2,5,-8,-4,49*,51*
CCn1nc(NC(C)=O)c2cc3cccc(C)c3nc21,-1,8,-11,-5,16,0,.
O=C(CC1C(=O)NCCN1C(=O)c1ccc(F)cc1)OCc1ccccc1 (configuration not stated),-3,2,0,-4,-15,-8,.
COc1cccc(/C=N/Nc2nnc(C)n2N)c1O,3,5,-4,-3,2,41*,1
O=C(COC(=O)c1ccco1)Nc1ccc(N2CCOCC2)cc1,0,.,.,.,.,.,.
Cc1ccc(C)c(NC(=O)CSc2nnc(-c3n[nH]c4ccccc34)o2)c1,11,-10,-4,-1,-6,39*,29
O=C(NN1C(=O)/C(=C/c2ccc(O)c([N+](=O)[O-])c2)SC1=S)c1ccccc1Cl,16,-5,-20,-38,-8,1,.
COC(=O)c1c(C)oc2ccc(N(C(=O)c3ccncc3)S(=O)(=O)c3ccc(C)cc3)cc12,27,-3,5,-1,-3,3,.
CN=c1scc(C)n1/N=C/c1ccc(O)c(O)c1O,19,5,-21,-32,-11,74*,10
O=C(N/N=C1\CCc2ccccc21)c1ccccc1O,-4,12,4,-3,3,1,.
CC(CCc1ccccc1)NC(=O)CN1CCN(c2ccc(O)cc2)CC1 (configuration not stated),6,-9,-3,-28,-2,38*,8
O=C(NC1CCOc2ccccc21)C1CCCC1 (configuration not stated),-4,10,5,0,10,-1,.
CC(=O)N1N=C(c2ccco2)CC1c1cccs1 (configuration not stated),2,-1,-3,-10,-9,4,.
C#CCOCCOCCOCCNc1nc(N2CCN(C(=O)Cn3cc(CCCCN)nn3)CC2)nc(N2CCN(C(=O)Cn3cc(CC(C)O)nn3)CC2)n1 (configuration not stated),5,8,3,-5,1,7,.
CCOC(=O)Cn1c(=O)oc2cc(S(=O)(=O)Nc3cc(OCC)ccc3OCC)ccc21,6,-9,4,4,0,11,.
COc1cc2c(ccc3cc(OC)c(OC)c(O)c32)cc1O,-21,-11,4,5,-2,55*,45*
CC(=O)Oc1ccc(OC(C)=O)c(S(=O)(=O)c2ccc(C)c(C)c2)c1,2,8,2,8,6,47*,7
O=C(O)c1cccc(N2C(=O)c3cc([N+](=O)[O-])cc4cc([N+](=O)[O-])cc(c34)C2=O)c1,-6,13,6,-8,2,71*,40*
O=c1c(=Nc2ccccc2O)c(=O)c2ccccc12,34,-13,-5,3,6,68*,25
Cc1ccc2nc(N3CCN(CCO)CC3)nc(-c3ccccc3)c2c1,10,5,-19,-19,3,43*,25
Cc1nc(-c2ccc(O)c(O)c2)cs1,3,-9,-23,-28,6,42*,7
CCOc1ccc(NS(=O)(=O)c2ccc3[nH]cc(C(=O)NCC4CCCO4)c(=O)c3c2)cc1 (configuration not stated),9,-9,2,-3,-2,19,.
CCc1nc2ccc(C(=O)NCCc3ccccc3OC)cc2nc1CC,9,-7,-3,6,8,0,.
SMILES,Apaf1 inhib,ZTA DNA inh,proCasp3 act,proCasp7 act,EBNA-1 inhibitor,GSTO1 counter,GSTO1 confirm
COc1cc(/C=C2\CCn3c2nc2cc(C(=O)O)ccc2c3=O)ccc1OC(F)F,10,7,-8,-9,-9,-9,.
COC(=O)CCC(=O)OC1(C)C(=O)C2=CN(CCCCO)C(c3ccc(OC)cc3)=CC2=C(Br)C1=O (configuration not stated),80*,0,-8,-29,1,66*,60*
O=C(O)c1ccc(N/N=C/C(Br)=C/c2ccccc2)cc1,-16,-6,-2,0,-4,64*,65*
Cc1ccc(CC(=O)O/N=C(\N)c2ccncc2)cc1,-3,-24,0,-2,0,7,.
CCCCCN(C(=O)CCC(=O)OCCOc1ccccc1Cl)c1c(N)n(CCCC)c(=O)[nH]c1=O,13,9,2,7,7,2,.
COC1=C(c2ccccc2)C(=O)c2ccccc2C1=O,16,0,1,2,0,44*,35*
CCNc1nc(NCC)n2c(SCC(=O)c3ccc(C(C)C)cc3)nnc2n1,1,8,-1,10,3,95*,87*
COc1ccc(C(=O)Cc2ccc3c(c2)OCO3)c(O)c1,-5,0,10,7,2,-5,.
CC(=O)N1C(=O)c2cccc3cccc(c23)C(=O)N1C(C)=O,-3,8,5,10,6,2,.
CN(C)c1ccc(C=Nc2ccccc2)cc1,-18,-4,-5,0,2,2,.
CCOc1ccc(C2Nc3cccc4cccc(c34)N2)cc1OC,22,-5,-6,3,-7,45*,5
O=C(CCl)N1N=C(c2ccco2)CC1c1cccs1 (configuration not stated),.,15,-7,-18,3,85*,99*
Brc1cccc(C2Nc3cccc4cccc(c34)N2)c1,12,-6,1,-3,-9,40*,8
COc1ccc(N(CC(=O)N/N=C(\C)c2ccccc2)S(=O)(=O)c2ccccc2)cc1,22,5,-2,3,6,4,.
O=Nc1c(O)c2ccccc2c2ccccc12,.,-6,3,-7,-3,78*,81*
CCn1c(=O)c2cc(C(=O)N(C)c3ccc(OC)cc3OC)sc2c2ccccc21,19,6,-6,4,0,-11,.

# High-throughput results as filed in PubChem BioAssay.
